For data set [1], the system named is CCRF-CEM. Briefly: Cytotoxicity against human CCRF-CEM cells assessed as inhibition of cell growth incubated for 72 hrs by MTS assay. It is filed as functional, cell-based. Put shortly:
(§1)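 MTS assay on eight human cancer lines and two non-tumour fibroblast lines. IC50 is the concentration that inhibits cell growth by 50 %. SD typically up to 15 % of the mean.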
(Formazan colour is commonly taken as a measure of viable cells.)

Data set [2] relates to CEM-DNR. Nature of the data set: Cytotoxicity against human CEM-DNR cells assessed as inhibition of cell growth incubated for 72 hrs by MTS assay. It is filed as functional, cell-based. Put shortly:
as §1

Data set [3] relates to HCT-116. Briefly: Cytotoxicity against human HCT-116 cells assessed as inhibition of cell growth incubated for 72 hrs by MTS assay. Format: functional, cell-based. As to conditions: HCT-116, 72 h. Put shortly: as §1
For data set [4], the system named is HCT 116 TP53(-/-). Briefly: Cytotoxicity against human HCT116-p53-null cells assessed as inhibition of cell growth incubated for 72 hrs by MTS assay. It is filed as functional, cell-based. Put shortly: as §1
The test system of data set [5] is K562. Nature of the data set: Cytotoxicity against human K562 cells assessed as inhibition of cell growth incubated for 72 hrs by MTS assay. Format: functional, cell-based. Conditions: K562, 72 h. Put shortly: as §1
The nature of data set [6]: Cytotoxicity against human K562-Tax cells assessed as inhibition of cell growth incubated for 72 hrs by MTS assay. Format: functional, cell-based. Put shortly:
as §1

Data set [7] has as its system A549. Nature of the data set: Cytotoxicity against human A549 cells assessed as inhibition of cell growth incubated for 72 hrs by MTS assay. It is filed as functional, cell-based. As to conditions: A549, 72 h. The method, boiled down:
as §1

Data set [8] deals with U2OS. Briefly: Cytotoxicity against human U2OS cells assessed as inhibition of cell growth incubated for 72 hrs by MTS assay. Format: functional, cell-based. Put shortly: as §1
Data set [9] can be described thus: Cytotoxicity against human BJ cells assessed as inhibition of cell growth incubated for 72 hrs by MTS assay. Format: toxicity, cell-based. Put shortly:
as §1

Data set [10] is described as follows: Cytotoxicity against human MRC5 cells assessed as inhibition of cell growth incubated for 72 hrs by MTS assay. Format: toxicity, cell-based. The method, boiled down: as §1

For six compounds, IC50 results are on record in ChEMBL document CHEMBL6078712, “Triterpenoid phthalimides as selective anti-cancer agents targeting mitochondrial apoptosis” (Eur J Med Chem, 2025).

A value given as a limit tells only on which side of the number the result lay.

With `COc1ccc(N2C(=O)c3cc([C@@H]4CC[C@]5(C(=O)O)CC[C@]6(C)[C@H](CC[C@@H]7[C@@]8(C)CC[C@H](O)C(C)(C)[C@@H]8CC[C@]76C)[C@@H]45)cc(-c4ccccc4)c3C2=O)cc1`, the IC50 (commonly the midpoint of a concentration-inhibition curve) in data set [1] is 13.6 µM; in data set [2], > 50 µM; in data set [3], > 50 µM; in data set [4], > 50 µM; in data set [5] it was > 50 µM; in [6], 27.9 µM. Also, the IC50 in [7] and in data set [8] was > 50 µM each time. Also, the IC50 at 72 h in data set [9] and in data set [10] was > 50 µM throughout.

As for `CC(=O)O[C@H]1CC[C@]2(C)[C@H]3CC[C@@H]4[C@H]5[C@H](c6ccc7c(c6)C(=O)N(c6cc[nH]n6)C7=O)CC[C@]5(C(=O)O)CC[C@@]4(C)[C@]3(C)CC[C@H]2C1(C)C`, the IC50 in data set [1] was 18.7 µM; in data set [2] it was 25.4 µM; in [3], 24 µM; in data set [4], 30.1 µM; in data set [5] it was 29.4 µM; in data set [6], 21.1 µM. For the same compound, the results for the IC50 in data set [7] and in data set [8] were 27.1 µM and 26.2 µM, respectively. Besides, the figures for the IC50 at 72 h in data set [9] and in data set [10] were 30 µM and 28.3 µM, respectively.

As for `CC(=O)OC[C@]12CC[C@@H](c3cc4c(c(-c5ccccc5)c3)C(=O)NC4=O)[C@@H]1[C@H]1CC[C@@H]3[C@@]4(C)CC[C@H](OC(C)=O)C(C)(C)[C@@H]4CC[C@@]3(C)[C@]1(C)CC2`, the IC50 in [1], in data set [2], in data set [3], in data set [4], in data set [5] and in data set [6] was > 50 µM throughout. The IC50 in data set [7] and in data set [8] was > 50 µM in each case. The IC50 at 72 h in data set [9] and in [10] was > 50 µM in each case.

Consider `CC(=O)Nc1ccc(N2C(=O)c3ccc([C@@H]4CC[C@]5(C(=O)O)CC[C@]6(C)[C@H](CC[C@@H]7[C@@]8(C)CC[C@H](OC(C)=O)C(C)(C)[C@@H]8CC[C@]76C)[C@@H]45)cc3C2=O)cc1`, for which the IC50 in [1] was found to be 16.5 µM; in data set [2] it was 20.8 µM; in data set [3] it was 24.4 µM; in data set [4], 29.6 µM; in data set [5], 27.1 µM; in data set [6], 18.2 µM. Besides, the values for the IC50 in [7] and in data set [8] were 27.1 µM and 24.3 µM, respectively. Also, the IC50 at 72 h was found to be 31.2 µM in data set [9] and 19.8 µM in data set [10].

Take `COC(=O)c1ccc([C@@H]2CC[C@]3(CO)CC[C@]4(C)[C@H](CC[C@@H]5[C@@]6(C)CC[C@H](O)C(C)(C)[C@@H]6CC[C@]54C)[C@@H]23)cc1C(=O)OC`: the IC50 in data set [1] is > 50 µM; in [2] it was 19.7 µM; in [3], > 50 µM; in data set [4], > 50 µM; in data set [5], > 50 µM; in [6] it was 10.3 µM. Also, the IC50 in [7] and in [8] was > 50 µM each time. Moreover, the IC50 at 72 h in data set [9] and in [10] was > 50 µM throughout.

As to `COc1ccc(N2C(=O)c3ccc([C@@H]4CC[C@]5(CO)CC[C@]6(C)[C@H](CC[C@@H]7[C@@]8(C)CC[C@H](OC(C)=O)C(C)(C)[C@@H]8CC[C@]76C)[C@@H]45)cc3C2=O)cc1`, the IC50 in [1], in data set [2], in data set [3], in [4], in [5] and in data set [6] was > 50 µM in each case. Besides, the IC50 in data set [7] and in data set [8] was > 50 µM in each case. In addition, the IC50 at 72 h in data set [9] and in data set [10] was > 50 µM in each case.
